Screening data deposited in PubChem by several laboratories.
This is a sample that favours compounds with a hit; in the whole collection about 2.2% have one here.
HSP90 refold inh: HSP90 inhibitors, primary screen, cell lysate, luminescence; Heat shock protein HSP 90 (rabbit reticulocyte lysate; luciferase refolding); Rabbit reticulocyte lysate, luciferase refolding luminescence, 3 h; inhibition, % at 5.6 µM; 290,000 compounds, 0.91% hits; AID 1789, 2009;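 active means inhibition above the screen-wide mean plus 3 SD, computed separately per campaign, cut at about 16% in these data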;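 further: 0% = DMSO wells and 100% = 60 µM geldanamycin wells; inhibitors lower the luminescence because luciferase stays unfolded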
C8 TRAIL sens: viability loss with TRAIL in NB7+C8 cells, primary screen, TRAIL sensitizer project, cell-based, ATPlite luminescence. inhibition (viability loss, TRAIL sensitization), % at 10 µM. 360,000 compounds, 1% hits;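 active means compounds causing at least 50% loss of cell viability in the single-dose screen, relative to plate controls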
PPC-1+TRAIL kill: compounds killing PPC-1 cancer cells with TRAIL present, primary screen, TRAIL potentiator project, ATPLite luminescence, uHTS; PPC-1 cells + TRAIL, ATPLite viability luminescence; cell killing (% activity), % at 4 µM or 5 µM; 220,000 compounds, 0.41% hits; AID 1443, 2008;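 active means cell killing above 50% in the first pass at 4 µM, then a duplicate retest at 5 µM averaging 50% or more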;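 further: plate controls were cells with TRAIL plus DMSO for no effect and medium-only wells lacking cells for full effect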
FLuc inh counter: firefly luciferase enzyme inhibitors, primary screen, artefact control for luciferase-based inhibitor screens, biochemical, luminescence, ATPLite; 10 min; inhibition, % at 10 µM; 200,000 compounds, 1.5% hits;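 active means inhibition above about 50% when tested at 10 µM, limit read from the data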
Target sequence (P08659 whole entry, looked up): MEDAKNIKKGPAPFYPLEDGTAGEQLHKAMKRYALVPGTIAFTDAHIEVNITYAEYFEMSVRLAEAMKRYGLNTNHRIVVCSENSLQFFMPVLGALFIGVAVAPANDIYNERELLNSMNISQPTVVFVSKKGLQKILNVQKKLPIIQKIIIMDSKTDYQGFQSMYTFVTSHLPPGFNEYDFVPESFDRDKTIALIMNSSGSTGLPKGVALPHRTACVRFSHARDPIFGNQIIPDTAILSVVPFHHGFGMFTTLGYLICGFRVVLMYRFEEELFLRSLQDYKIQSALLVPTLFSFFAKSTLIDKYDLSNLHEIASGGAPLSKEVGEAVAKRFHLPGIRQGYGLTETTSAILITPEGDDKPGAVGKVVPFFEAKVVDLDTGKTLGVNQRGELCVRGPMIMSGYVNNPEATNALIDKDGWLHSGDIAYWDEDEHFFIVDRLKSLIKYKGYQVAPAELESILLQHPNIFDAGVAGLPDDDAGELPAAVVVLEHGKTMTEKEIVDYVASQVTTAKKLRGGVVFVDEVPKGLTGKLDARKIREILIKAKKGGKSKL
STAT3 inh: IL-6 driven STAT3 reporter inhibitors, primary screen, U3A cells, luciferase, luminescence, MLSCN library. 190,000 compounds, 0.89% hits. IL-6 STAT3-luciferase reporter; host cell line lacks STAT1. inhibition, % at 5.5 µM. AID 862, 2007;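 active means inhibition above the mean inhibition across all screened compounds plus 3 SD, cut at about 44% in these data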;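 further: 0% = DMSO only wells and 100% = 100 µM nifuroxazide control wells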
FLuc stim CS: FLuc activators, initial screening, artefact control for FLuc-dependent activation tests, biochemical, ATPlite luminescence; Luciferin 4-monooxygenase (Photinus pyralis), P08659; ATPlite luciferase biochemical, 10 min; 0 = ATP-free wells, 1 = DMSO control; activation factor at 10 µM; 200,000 tested, under 10 active;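 active means luciferase activation factor, scaled between plate controls, of at least 2 with compound at 10 µM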
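System: cell-free luciferase reagent; medium: PBS as buffer for the ATP substrate; doses: test compounds dosed from 2 mM stocks in 100% DMSO; incubation: 10 min, room temperature; measured by: luminescence from luciferase reaction; read-out: luciferase activation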
Numbers without * were called inactive.

Results for O=C(Nc1ncccc1O)c1ccc2ccccc2c1 ?
HSP90 refold inh: 17*; C8 TRAIL sens: 29

What do the screens show for `N/C(=N\OC(=O)c1ccc2c(c1)OCO2)c1cccc(Br)c1`?
HSP90 refold inh: -4; C8 TRAIL sens: 0; PPC-1+TRAIL kill: 7; FLuc inh counter: 96*; STAT3 inh: -1; FLuc stim CS: 0

What do the screens show for `Cc1cccc(Nc2nc(N)nc(CCl)n2)c1C`?
HSP90 refold inh: -4; C8 TRAIL sens: 94*; PPC-1+TRAIL kill: 39

What do the screens show for `COc1ccc(NC(=O)C2(C)CCN2C(=O)c2ccc(C(C)(C)C)cc2)cc1OC` (configuration not stated)?
C8 TRAIL sens: 20

How did CCCCOc1ccc(C(=O)NCCN2CCC(n3c(=O)[nH]c4ccccc43)CC2)cc1 do in these assays?
C8 TRAIL sens: 4

How did O=C(CCl)N1CCCC1c1ccc2c(c1)OCCO2 (configuration not stated) do in these assays?
HSP90 refold inh: 1; C8 TRAIL sens: 65*

Results for CC(=O)N(C)c1ccc(NC(=S)NCC(C)C)cc1 ?
HSP90 refold inh: 3; C8 TRAIL sens: -2; PPC-1+TRAIL kill: 15; FLuc inh counter: 1; STAT3 inh: 2; FLuc stim CS: 1

How did NC1=C(Cl)C(=O)c2ccc(S(N)(=O)=O)cc2C1=O do in these assays?
C8 TRAIL sens: 92*

What do the screens show for `O=C1C(C=NCc2cccnc2)=C(O)c2ccccc21`?
HSP90 refold inh: 2; C8 TRAIL sens: 24; PPC-1+TRAIL kill: -7; FLuc inh counter: 68*; STAT3 inh: 1; FLuc stim CS: 0.3

How did Brc1ccc(OCc2cn3ccccc3n2)cc1 do in these assays?
HSP90 refold inh: 6; C8 TRAIL sens: 45; PPC-1+TRAIL kill: 25; FLuc inh counter: 77*; STAT3 inh: 38; FLuc stim CS: 0.2

What do the screens show for `N#C/C(=C\c1ccc([N+](=O)[O-])o1)c1nc2ccccc2[nH]1`?
HSP90 refold inh: 3; PPC-1+TRAIL kill: 16; FLuc inh counter: -6; STAT3 inh: -7; FLuc stim CS: 1.1

Results for O=C(NCCc1ccccn1)c1ccc(OC(F)F)cc1 ?
HSP90 refold inh: 10; C8 TRAIL sens: 37; PPC-1+TRAIL kill: 32; FLuc inh counter: 65*; STAT3 inh: 4; FLuc stim CS: 0.3

What do the screens show for `Cc1ccc(NC(=O)c2ccc(NCCCN3CCOCC3)c([N+](=O)[O-])c2)cc1Cl`?
HSP90 refold inh: -3; C8 TRAIL sens: 15; PPC-1+TRAIL kill: 21; FLuc inh counter: -3; STAT3 inh: -6; FLuc stim CS: 1

How did CCCOc1ccc(-c2csc3nc[nH]c(=O)c23)cc1 do in these assays?
HSP90 refold inh: -7; C8 TRAIL sens: 19

Results for COC(=O)C1=C(C(=O)OC)[C@@H]2N(Cc3ccccc3)c3ccccc3[C@@]23C[C@@H](C(=O)OC)N(C(=O)c2cccs2)C3=N1 ?
C8 TRAIL sens: 54*; PPC-1+TRAIL kill: 5

How did CCCCCCN(C(=O)CCl)c1ccccc1 do in these assays?
HSP90 refold inh: 4; C8 TRAIL sens: 96*; PPC-1+TRAIL kill: 22

Results for N#C/C(=C\c1ccc(N2CCOCC2)o1)C(=O)NCCc1ccccc1 ?
HSP90 refold inh: -1; C8 TRAIL sens: -4; PPC-1+TRAIL kill: -2; FLuc inh counter: 1; STAT3 inh: 6; FLuc stim CS: 1

What do the screens show for `COc1ccc(C2C(C(=O)N3CCN(c4ccccc4)CC3)c3ccccc3C(=O)N2C)cc1OC` (configuration not stated)?
HSP90 refold inh: 13; C8 TRAIL sens: 68*; PPC-1+TRAIL kill: 21; FLuc inh counter: 0; STAT3 inh: -4; FLuc stim CS: 1

How did CCC(=O)C1CCCN(C(=O)c2ccc(OC3CCN(C(=O)c4cccnc4)CC3)cc2)C1 (configuration not stated) do in these assays?
HSP90 refold inh: 1; C8 TRAIL sens: 2; PPC-1+TRAIL kill: 15; FLuc inh counter: -6; STAT3 inh: 14; FLuc stim CS: 1.1

What do the screens show for `COc1ccc(/C=N/NC(=O)CC(=O)N/N=C/c2ccc(OC)cc2)cc1`?
HSP90 refold inh: -4; C8 TRAIL sens: 3; PPC-1+TRAIL kill: 5; FLuc inh counter: -5; STAT3 inh: 2; FLuc stim CS: 1.1

How did O=C(Nc1ccccc1O)c1ccccc1O do in these assays?
HSP90 refold inh: 4; C8 TRAIL sens: 29; PPC-1+TRAIL kill: 27; FLuc inh counter: 36; STAT3 inh: 14; FLuc stim CS: 0.6

How did O=C(Nc1ccc2nc(-c3cccs3)[nH]c2c1)c1cccs1 do in these assays?
HSP90 refold inh: -8; C8 TRAIL sens: 42; PPC-1+TRAIL kill: 41; FLuc inh counter: 61*; STAT3 inh: 26; FLuc stim CS: 0.4

How did CCCCN1C(=O)C(CC(=O)NCCN2CCOCC2)CC(C(=O)N2CCCCCC2)=C1C (configuration not stated) do in these assays?
C8 TRAIL sens: -4

Results for CCN(CC)CCN(C(=O)c1ccc(Br)s1)c1nc2cc3c(cc2s1)OCO3 ?
HSP90 refold inh: -2; C8 TRAIL sens: 4; PPC-1+TRAIL kill: 0; FLuc inh counter: -9; STAT3 inh: 18; FLuc stim CS: 1.1

What do the screens show for `NS(=O)(=O)c1ccc(CCNC(=O)CSc2nc3ccccc3c(=O)n2CCC(=O)N2CCCCC2)cc1`?
HSP90 refold inh: -3; C8 TRAIL sens: -6; PPC-1+TRAIL kill: -9; FLuc inh counter: 53*; STAT3 inh: -6; FLuc stim CS: 0.5

What do the screens show for `O=C1C=CC2(C=C1)O[C@H](Cc1ccccc1)[C@@H](Cc1ccccc1)O2`?
C8 TRAIL sens: 95*

What do the screens show for `O=C(NN=Cc1ccc2c(c1)CCN2)c1cccs1`?
C8 TRAIL sens: 50*

How did Cc1ccc(NC(=O)c2c(C)nc3ccccn23)cc1C do in these assays?
HSP90 refold inh: 0; C8 TRAIL sens: 19; PPC-1+TRAIL kill: 24; FLuc inh counter: 67*; STAT3 inh: 12; FLuc stim CS: 0.3

How did CCCc1[nH]n(-c2nc3ccccc3s2)c(=O)c1C=NCCCOC do in these assays?
HSP90 refold inh: 2; C8 TRAIL sens: -10; PPC-1+TRAIL kill: 5

Results for CCOc1ccc(NC(=S)NC(=O)c2c(Br)cnn2C)c([N+](=O)[O-])c1 ?
HSP90 refold inh: 0; C8 TRAIL sens: 22; PPC-1+TRAIL kill: 32; FLuc inh counter: 64*; STAT3 inh: -1; FLuc stim CS: 0.4

How did Nc1c(Cl)ncnc1N/N=C/c1ccccn1 do in these assays?
HSP90 refold inh: 9; PPC-1+TRAIL kill: 20; FLuc inh counter: 37; STAT3 inh: -3; FLuc stim CS: 0.6

How did CCCCCCN1CCN(C2CN(Cc3cn(Cc4ccccc4)nn3)S(=O)(=O)C2)CC1 (configuration not stated) do in these assays?
C8 TRAIL sens: -9
